Screening data deposited in PubChem by several laboratories.
T cell HTS – modulators of CD8 T cell-vesicle binding, primary screen, mouse 2C CD8+ T cells, flow cytometry. 2C CD8+ T cell-vesicle binding; stronger effect = lower value. response (vesicle binding), % at 7 µM. 330,000 tested, 0.068% active. AID 2052, 2009;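 active = response, share of CD8 T cells binding vesicles, and their 90th percentile fluorescence all below set limits, cut at about 80% in these data, passing the limit was not always enough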;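 note: values below 100% mean blocked vesicle binding to the CD8+ T cells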
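Also added: QL9-peptide-loaded Drosophila micro-vesicles bearing Ld, ICAM-1 and B7-1; Test system: purified 2C TCR transgenic mouse naive CD8+ T cells; Measured by: cytometric PE anti-B7-1 and Alexa647 anti-CD8 signals after 1% paraformaldehyde fixation; Timing: binding step 1.5 h, 37 °C, antibody labelling 20 min, ice.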
ALR H2O2 inh – inhibitors of human ALR sulfhydryl oxidase, primary screen, biochemical, H2O2 detection, HRP-luminol luminescence, single point; FAD-linked sulfhydryl oxidase ALR (Homo sapiens), P55789; purified ALR, DTT oxidation; inhibition, % (no concentration beside the values); 290,000 tested, 3.8% active; AID 485317, 2010;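 active = mean replicate inhibition above about 79%, with every replicate also reaching it, limit read from the data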
Target sequence (P55789 whole entry, looked up): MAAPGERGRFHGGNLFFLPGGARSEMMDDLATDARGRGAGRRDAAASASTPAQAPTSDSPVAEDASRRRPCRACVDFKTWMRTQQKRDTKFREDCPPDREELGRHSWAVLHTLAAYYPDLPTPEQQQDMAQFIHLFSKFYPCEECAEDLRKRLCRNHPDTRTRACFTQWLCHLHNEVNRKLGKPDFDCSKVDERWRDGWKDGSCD
Glyco luc inh – increase of ERlucT glycosylation luciferase signal, primary screen, N-linked glycosylation inhibitor project, D54 ERlucT cells, luminescence, set 2; D54 ERlucT glycosylation luciferase reporter, 24 h; percent of 100 nM tunicamycin response; reporter increase, % at 12.5 µM; 360,000 tested, 0.23% active; AID 588692, 2011;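 active = mean luciferase reporter signal, scaled so untreated is 0 and the glycosylation-blocking control 100, at or above a set limit in every replicate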;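 note: luciferase carries N-glycosylation sites so blocking glycosylation raises the light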
Of the large screens only hits and unclear results are named; the others gave an inactive call. The full list was thinned out, with hits kept by preference.

Cc1ccc2oc(C(=O)Nc3ccc(S(=O)(=O)Nc4onc(C)c4C)cc3)c(C)c2c1	ALR H2O2 inh 98
N#Cc1ccc(C(=O)Nc2nc(SCc3ccc(Cl)cc3)n[nH]2)cc1	none
COc1ccc(NC(=O)CSc2nc3nc(C)cc(C)c3c(=O)[nH]2)cc1OC	none
COc1ccc(C(=O)Nc2ccc(C)cc2C(=O)c2ccccc2)c(OC)c1	ALR H2O2 inh 97
O=C(NCc1cc(Cl)cc(Cl)c1)c1ccc2nc([C@@H]3O[C@H](CO)[C@@H](O)[C@H]3O)[nH]c2c1	none (no result: T cell HTS, ALR H2O2 inh)
Cc1ccc(NCc2ccccc2O)cc1C	ALR H2O2 inh 91
CCOc1cccc2sc(=NC(=O)CCS(=O)(=O)c3ccc(F)cc3)n(C)c12	none
CCCCCCOc1ccc(C(=O)O)cc1	none
CCCCc1nc2n[nH]c(N)c2c2c1CSC(C)(C)C2	none (no result: ALR H2O2 inh)
CC(C)(C)c1ccc(-c2cn(-c3ccc(Br)cc3)c3[n+]2CCCS3)cc1	none (no result: T cell HTS, ALR H2O2 inh)
O=C(COC(=O)c1cc[n+]([O-])cc1)Nc1ccc(Br)cc1	none
O=C(NCc1cccs1)C1CCN(S(=O)(=O)c2cccc3cccnc23)CC1	ALR H2O2 inh 94.7
Cc1oc(-c2ccc(Cl)cc2)nc1CS(=O)CC(=O)NCCCN(C)C1CCCCC1 (stereo not given)	ALR H2O2 inh 99.4
O=Nc1c(O)[nH]c2ccc(F)cc12	none
CC(=O)Nc1ccc(NCN2C(=O)[C@@H]3[C@H]4CC[C@H](C4)[C@@H]3C2=O)cc1	ALR H2O2 inh 94
COc1ccccc1CC(=O)Nc1cc(Cl)ccc1O	none
COc1cc2ccccc2cc1C(=O)N/N=C/c1cccs1	Glyco luc inh 35 (no result: T cell HTS, ALR H2O2 inh)
O=C(NCc1ccco1)Nc1nnc([C@H]2C[C@H](O)[C@@H](CO)O2)s1	none (no result: T cell HTS, ALR H2O2 inh)
Cc1c(C(=O)Nc2cc(F)ccc2F)sc2nc3n(c(=O)c12)CCCCC3	none
CC(C)CCNC(=O)c1ccc(-n2cnc3cccnc32)cc1	none
O=C(Cn1ccccc1=O)Nc1ccc(Cl)c(S(=O)(=O)N2CCCCC2)c1	none
CC(=O)Nc1cccc(C(=O)Nc2cc(C(F)(F)F)ccc2-n2cncn2)c1	none (no result: T cell HTS, ALR H2O2 inh)
O=C(NCc1cccc(C(F)(F)F)c1)c1ccc[nH]1	none
COc1ccc(/C=N/NC(=O)c2ccn[nH]2)cc1CSc1ccccn1	ALR H2O2 inh 99.1
COc1ccccc1NC(=O)CSc1nc(O)cc(=O)n1C	ALR H2O2 inh 98.8
O=C(Nc1ccncc1)c1ccc2ncsc2c1	ALR H2O2 inh 98
CCc1nc2ccc(C(=O)NCc3ccc(OC)cc3)cn2c1N(CC)CCOC	none (no result: T cell HTS, ALR H2O2 inh)
CCN1C/C(=C/c2ccc(OC)c(O)c2)C(=O)/C(=C/c2ccc(OC)c(O)c2)C1	ALR H2O2 inh 97.8
O=C(CCC(=O)N(CC(=O)NC1CCCC1)C1CCCCC1)Nc1ccccn1	none (no result: ALR H2O2 inh)
CCCNC(=O)c1ccccc1NC(=O)c1ccccc1N(C)S(=O)(=O)c1ccc(C)cc1	none (no result: T cell HTS, ALR H2O2 inh)
COc1ccc(C(=O)Nc2cc3c(cc2N2CCCCC2)n(C)c(=O)n3C)cc1OC	none (no result: ALR H2O2 inh)
O=C(O)CCC(CNS(=O)(=O)c1ccccc1)C(F)(F)F (stereo not given)	none
COc1ccc(NC(=O)CSCC(=O)Nc2cc(Cl)ccc2N2CCOCC2)cc1	none
O=C1NC[C@@H](c2ccccc2)OC(=O)[C@@H](Cc2ccc(F)cc2)CC/C=C/C[C@@H]1CC(=O)N(CCO)Cc1ccccc1	none
COC(=O)C1=C(C(=O)OC)[C@]2([C@H]3CC=CCN[C@@H](Cc4ccccc4)C(=O)N3Cc3ccccc3)C=C[C@H]1O2	none (no result: T cell HTS, ALR H2O2 inh)
Cc1ccc(NC(=O)NN(C)c2c(Cl)c(Cl)nn2C)cc1	none
O=C(CSc1oc(-c2cccs2)nc1S(=O)(=O)c1ccccc1)NC1CCCCC1	none
Cc1cccc(NC(=O)CN(C2=NC3CS(=O)(=O)CC3S2)c2ccccc2F)c1 (stereo not given)	ALR H2O2 inh 99
OCC1(CC2CCCCO2)CCN(Cc2cccc(O)c2)CC1 (stereo not given)	none
CC(C)(C)c1ccc(S(=O)(=O)NC(=O)C2(C)CCN2C(=O)CC2CCCC2)cc1 (stereo not given)	none (no result: T cell HTS, ALR H2O2 inh)
CC(=O)Nc1ccc(S(=O)(=O)NNC(=O)c2cccc(Cl)c2)cc1	ALR H2O2 inh 99
O=C(Nc1ccc(S(=O)(=O)Nc2ncccn2)cc1)c1cccc([N+](=O)[O-])c1	none (no result: T cell HTS, ALR H2O2 inh)
CC(Sc1nc2ccccc2s1)C(=O)NCc1ccc2c(c1)OCO2 (stereo not given)	ALR H2O2 inh inconclusive
Cc1ccc2nc(SCC(=O)Nc3cc(C)on3)nc(=O)n2c1	none
Cc1ccc(C(=O)Cc2ccccc2)cc1	none (no result: T cell HTS, ALR H2O2 inh)
Cn1c(COc2ccc(F)cc2)nnc1SCC(=O)NC1CC1	none
COc1ccc(NC2CCCN(C(=O)CSc3ccccc3)C2)cc1 (stereo not given)	ALR H2O2 inh 99
CN(CCO)c1ccc(C(C(=O)c2ccccc2)c2ccc(N(C)CCO)cc2)cc1	ALR H2O2 inh 91
ClCC1NCC(c2ccccc2Cl)c2c1[nH]c1ccccc21 (stereo not given)	ALR H2O2 inh 97.9
O=C(CSc1nc(=O)n2cc(Cl)ccc2n1)Nc1ccc2c(c1)OCCO2	ALR H2O2 inh 99
CC(=O)NNC(=O)CSc1nnc(-c2ccccc2)c(-c2ccccc2)n1	ALR H2O2 inh 83
Cc1ccc2occ(/C=N/NC(=O)c3ccc(Cl)cc3)c(=O)c2c1	none
COc1ccc(S(=O)(=O)N2CCCCC2)cc1C(=O)N1CCCC1	T cell HTS 0.0
Cc1ccc(CCNC(=O)CS(=O)Cc2nc(-c3ccccc3F)oc2C)cc1 (stereo not given)	ALR H2O2 inh 99
CCc1ccc(/C=N/n2c(COc3ccccc3)n[nH]c2=S)cc1	none
Cc1ccccc1N/N=C/c1ccc(C#N)cc1	none
CCC(Cc1ccccc1)NC(=O)CCc1ccccc1 (stereo not given)	none
N#Cc1nc(-c2ccco2)oc1NCCc1ccccc1	ALR H2O2 inh 98
O=C(O)CCC(=O)Nc1ccc(N2CCCCCC2)cc1	ALR H2O2 inh 98.9
Oc1ccccc1-c1cc(-c2ccco2)[nH]n1	none
Cc1cc(F)ccc1NCc1ccc([N+](=O)[O-])cc1	none
COc1cc(NS(=O)(=O)c2ccc(NC(=O)/C=C/c3cccc([N+](=O)[O-])c3)cc2)ncn1	ALR H2O2 inh 89.1
N[C@@H](Cc1ccc(O)c(O)c1)C(=O)O	none (no result: T cell HTS, ALR H2O2 inh)
O=C(C1CCN(S(=O)(=O)c2cccc3cccnc23)CC1)N1CCCCC1	none
Cc1ccc2c(Cn3cc(C(F)(F)F)cc(Cl)c3=O)cc(=O)oc2c1	none (no result: Glyco luc inh)
CCOc1cc(/C=N/Nc2nn3cnnc3c3ccccc23)ccc1O	ALR H2O2 inh 82
CCOC(=O)/C=C/C(=O)OCC(=O)Nc1c(Cl)cccc1Cl	none
Oc1ccccc1-c1cc(-c2ccccc2Cl)[nH]n1	ALR H2O2 inh 89
C/C(=N\NC(=O)c1cc(O)ccc1O)c1cccc(NC(=O)c2ccc(Cl)cc2)c1	none
COCCNc1ncnc2c1ncn2[C@H]1CN(Cc2ccco2)C[C@@H](CO)O1	none (no result: T cell HTS, ALR H2O2 inh)
O=C(CN1CCOc2ccccc21)NC1CC1	ALR H2O2 inh 87.3
COc1ccc(/C=C/C(=O)c2ccc3c4c(cccc24)CC3)cc1	Glyco luc inh inconclusive
